Source: ChEMBL document CHEMBL3861966, “Di-nor- and 17-nor-pimaranes from Icacina trichantha” (J Nat Prod, 2016)
pIC50: −log10 of the molar value.

Experiments:
Assay type in all cases: functional, cell-based
[1] = Cytotoxicity against human MDA-MB-435 cells assessed as decrease in cell viability after 72 hrs by cell titer 96 one solution assay; details: MDA-MB-435, 72 h
How it was run: (§1)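 Cells grown at 37 °C, 5% CO2 in RPMI 1640 with 10% FBS, penicillin 100 units/mL, streptomycin 100 μg/mL. Log-phase cells trypsinized, washed twice, seeded at 5000/well, left overnight. DMSO-dissolved samples added at 20, 4, 0.8, 0.16, 0.032 μM (final DMSO 0.5%). After 72 h at 37 °C, viable cells read by MTS-type absorbance kit. IC50 in μM relative to DMSO control.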

[2] = Cytotoxicity against human MDA-MB-231 cells assessed as decrease in cell viability after 72 hrs by cell titer 96 one solution assay; details: MDA-MB-231, 72 h; how it was run: as §1
[3] = Cytotoxicity against human OVCAR3 cells assessed as decrease in cell viability after 72 hrs by cell titer 96 one solution assay; details: OVCAR-3, 72 h; how it was run: as §1

**Q.** With `C[C@]12C(=O)O[C@@H]3C[C@H]4C5=C(CC[C@H]4[C@]4(CO[C@@]1(O)[C@@H](O)C4)[C@@H]32)C(=O)CO5` as the compound, how does the pIC50 [1] read?
**A.** 5.83

**Q.** What about the pIC50 [2] of the same compound?
**A.** 5.55

**Q.** And the pIC50 [3]?
**A.** 5.49

**Q.** Which results are given for `COc1cc2c(c3occc13)[C@H]1OC3O[C@@]4(O)CC[C@@]23[C@H]2[C@@H]1OC(=O)[C@]24C`?
**A.** pIC50 [1]: < 4.70; pIC50 [2]: < 4.70; pIC50 [3]: < 4.70

**Q.** With `COc1cc2c(c3occc13)[C@@H](O)[C@@]1(O)OC[C@@]23CCC(=O)[C@@H](C)[C@@H]31` as the compound, how does the pIC50 [1] read?
**A.** < 4.70

**Q.** And the pIC50 [2]?
**A.** < 4.70

**Q.** And the pIC50 [3]?
**A.** < 4.70

**Q.** With `C[C@]12C(=O)O[C@@H]3[C@@H](O)[C@H]4c5occc5C(=O)C[C@H]4[C@]4(CO[C@@]1(O)[C@@H](O)C4)[C@@H]32` as the compound, how does the pIC50 [1] read?
**A.** 5.54

**Q.** And the pIC50 [2]?
**A.** 5.12

**Q.** What about the pIC50 [3] of the same compound?
**A.** 5.12

**Q.** With `COc1cc2c(c3occc13)[C@H](O)[C@H]1OC(=O)[C@]3(C)[C@H]1[C@]21CC[C@]3(O)OC1` as the compound, how does the pIC50 [1] read?
**A.** < 4.70

**Q.** And the pIC50 [2]?
**A.** < 4.70

**Q.** And the pIC50 [3]?
**A.** < 4.70

**Q.** With `CC[C@]1(O)C[C@@H]2CN(CCc3c([nH]c4ccccc34)[C@@](C(=O)OC)(c3cc4c(cc3OC)N(C)[C@H]3[C@@](O)(C(=O)OC)[C@H](OC(C)=O)[C@]5(CC)C=CCN6CC[C@]43[C@@H]65)C2)C1` [VINBLASTINE] as the compound, how does the pIC50 [1] read?
**A.** 9.31

**Q.** With `COc1cc2c(c(O)c1C=O)C[C@H]1OC(=O)[C@]3(C)[C@H]1[C@]21CC[C@]3(O)OC1` as the compound, how does the pIC50 [1] read?
**A.** < 4.70

**Q.** And the pIC50 [2]?
**A.** < 4.70

**Q.** What about the pIC50 [3] of the same compound?
**A.** < 4.70
